Kir21 inh: blocks the mouse Kir2.1 inward-rectifier potassium channel; P35561; HEK293-Kir2.1, FluxOR thallium flux fluorescence; stronger effect = lower value; hit rate 0.85% among 310,000; B-score at 10 µM;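 active = fluorescence ratio B-score at or below minus 3 SD of library scores, with starting-brightness B-score within 2 SD, cut at about -4.2 in these data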;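 also: channel flux triggered by added potassium and thallium sulfate stimulus; B-score of peak minus minimum fluorescence over baseline after thallium stimulus; more negative B-score means stronger Kir2.1 block with less thallium influx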
KCNQ1 block: inhibitors of human KCNQ1 potassium channel | P51787 | CHO-K1 KCNQ1, FluxOR thallium flux fluorescence; stronger effect = higher value | B-score at 10 µM | hit rate 1.3% among 310,000 | AID 2642;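 active = compounds whose thallium flux B-score, printed positive for inhibition, exceeds three library SD while starting fluorescence stays within three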;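 also: channel opened by potassium depolarization with thallium stimulus after 20 min compound exposure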
Target sequence (P51787 whole entry, looked up): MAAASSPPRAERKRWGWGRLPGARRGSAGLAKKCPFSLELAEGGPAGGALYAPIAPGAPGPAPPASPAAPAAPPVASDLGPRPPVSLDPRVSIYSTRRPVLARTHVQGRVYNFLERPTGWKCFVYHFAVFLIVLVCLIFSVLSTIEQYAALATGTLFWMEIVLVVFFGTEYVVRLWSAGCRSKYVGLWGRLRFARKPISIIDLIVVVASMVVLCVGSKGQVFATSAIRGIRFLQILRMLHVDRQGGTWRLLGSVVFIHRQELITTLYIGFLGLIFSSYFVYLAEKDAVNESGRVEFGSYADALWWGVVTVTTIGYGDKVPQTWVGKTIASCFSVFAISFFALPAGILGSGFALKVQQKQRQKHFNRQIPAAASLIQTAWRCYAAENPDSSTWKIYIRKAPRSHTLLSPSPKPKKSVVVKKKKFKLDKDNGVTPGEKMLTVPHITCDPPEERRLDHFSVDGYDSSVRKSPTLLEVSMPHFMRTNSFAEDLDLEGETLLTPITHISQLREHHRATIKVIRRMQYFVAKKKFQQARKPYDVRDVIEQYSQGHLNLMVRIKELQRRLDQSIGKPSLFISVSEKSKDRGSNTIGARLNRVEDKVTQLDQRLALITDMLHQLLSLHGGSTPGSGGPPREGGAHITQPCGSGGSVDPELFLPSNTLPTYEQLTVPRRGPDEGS
KCNQ1 act: human KCNQ1 channel potentiation or activation; CHO-K1 KCNQ1, thallium flux FluxOR fluorescence; stronger effect = higher value; B-score at 10 µM; hit rate 0.35% among 310,000; AID 2648;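 active = fluorescence ratio B-score, a plate-corrected score, at least three library SD, with initial intensity B-score within 5 SD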
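System: Stable KCNQ1 CHO-K1 line | Incubation: 90 min dye loading and 20 min compound exposure, both at room temperature | Measure: Ratio B score | Medium: Assay buffer for compound exposure, DMSO matched across wells | Compound dosing: Single-concentration screen | Probe or stimulus: K+/Tl+ depolarizing stimulus | Measured by: Kinetic FluxOR fluorescence, 10 s baseline plus 110 s post-stimulus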
hERG rescue: hERG (human) protection from proarrhythmic block; Q12809; CHO-hERG, FluxOR thallium flux, dofetilide IC70 present; activation (rescue from dofetilide block), less the hit threshold, % at 10 µM; hit rate 0.51% among 310,000; AID 1511;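 active = activation above the mean of controls blocked by dofetilide plus 5 SD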;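 also: thallium influx through hERG after potassium depolarization seen as dye fluorescence rise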
KCNK3 block: human KCNK3 channel inhibition, primary screen. CHO-KCNK3 thallium flux, FluxOR fluorescence; stronger effect = lower value. hit rate 0.84% among 340,000. B-score at 10 µM. O14649;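 active = B-score under library mean minus 4 SD, starting fluorescence ratio at most library mean plus 5 SD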;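 also: more negative B-score means stronger inhibition of thallium flux through KCNK3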
KCNK9 inh: blocks the human KCNK9 two-pore domain potassium channel. HEK293 KCNK9, FluxOR thallium flux fluorescence; stronger effect = lower value. B-score at 10 µM. hit rate 1.2% among 310,000. AID 488922;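 active = ratio B-score over 3 SD below the library mean, with starting fluorescence within 5 SD of its mean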;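 also: negative B-score means less thallium flux so channel inhibition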
* hit, by the source's call; i = inactive; . = no result given. Only some compounds are listed: those with a hit (about 3.7% of all), similar ones and a draw of the others.

SMILES	Kir21 inh	KCNQ1 block	KCNQ1 act	hERG rescue	KCNK3 block	KCNK9 inh
Cc1cc2cc(C)c(NCCNC(=O)c3cccs3)nc2cc1C	0.81	i	i	-6.7	i	i
Cc1ccc(C)c(OCC(O)CN2CCC(Cc3ccccc3)CC2)c1 (stereo unspecified)	-6.41*	i	i	-16.0	i	i
Cc1ccccc1NC(=O)NCc1ccccn1	1.51	i	i	-9.8	i	i
O=C1/C(=C\c2cccc(O)c2O)SC(=S)N1Cc1ccccc1	0.02	i	i	0.1	i	i
CCOc1ccc(NC(=O)c2ccc(NC(=O)CSc3nc4ccccc4c(=O)[nH]3)cc2)cc1	-1.47	i	i	4.7*	i	i
CCN(Cc1ccccc1)C(c1ccccn1)c1nnnn1C(C)(C)CC (stereo unspecified)	-2.17	i	i	-4.9	i	-8.05*
COc1ccc(CCNC(=O)CCCOc2cc(=O)n(C)c3ccccc23)cc1OC	0.61	i	i	-8.7	i	i
COc1ccc(S(=O)(=O)N2CCN(C(=O)c3cc(C)nc4ccccc34)CC2)cc1OC	.	.	.	.	i	.
CC(C)(C)c1cc[n+](-c2[nH]c(=O)sc2/C=N/NC([S-])=Nc2ccccc2)cc1	-9.26	8*	i	-27.6	i	i
CCOc1ccc(S(=O)(=O)N2CCN(S(=O)(=O)c3ccc(C)c(C)c3)CC2)cc1	0.14	i	i	-7.8	i	i
Cn1c(-c2ccccc2)cnc1NCc1ccc(F)cc1	-4.89*	i	i	-5.4	i	i
c1ccc(-c2csc3ncnc(N4CCOCC4)c23)cc1	-0.48	i	i	-10.7	i	i
C=CCOc1ccc(C2=NO[C@@H]3[C@@H]4C[C@@H]([C@H]5C(=O)N(C)C(=O)[C@@H]45)[C@H]23)cc1	1.24	i	i	-6.2	i	i
O=S(=O)(c1ccc(-c2nc3ccccc3s2)cc1)N1CCCC1	-0.98	i	i	0.5	i	i
CCCCCCSC1=C(C#N)C(c2ccccc2)CC(=O)N1 (stereo unspecified)	-2.45	i	i	2.1	i	-7.21*
CC(=O)c1cccc(NC(=S)NCc2ccccc2)c1	1.01	i	i	-5.3	i	i
Cc1ccc(/C=C/C(=O)c2ccccc(=O)c2O)c(C)c1	-1.16	i	19*	25.6*	i	i
CN(C)C(=O)c1ccc(COc2ccccc2Br)o1	0.48	i	i	-5.7	i	i
COc1ccc(CNC2c3ccccc3-c3ccccc32)cc1OC	-4.36*	i	i	-6.3	i	i
COc1ccc(CCNC(=O)/C(C#N)=C/c2cccc(OCc3ccccc3)c2)cc1OC	-4.4*	i	i	-12.7	i	i
Cc1onc(-c2ccccc2Cl)c1C(=O)N(C)C1CCCCC1	-0.33	i	i	-11.8	i	i
Cc1ccc(OCC2Cn3c(nc4c3c(=O)[nH]c(=O)n4C)O2)cc1C (stereo unspecified)	0.2	i	i	-5.6	i	i
CC(=O)N1N=C(c2ccccc2)OC1(C)CC(=O)Nc1ccccc1 (stereo unspecified)	0.27	i	i	-8.7	i	i
CCOC(=O)C(C(=O)OCC)C(Nc1ccc(Br)cc1)c1ccccc1 (stereo unspecified)	0.46	i	i	-7.0	i	i
CCN1CCN(c2cc(N3CCN(C(=O)c4ccco4)CC3)c3c4c(onc24)-c2ccccc2C3=O)CC1	-1.88	8*	i	-10.4	i	i
SMILES	Kir21 inh	KCNQ1 block	KCNQ1 act	hERG rescue	KCNK3 block	KCNK9 inh
Cc1c(C)n(CCCN(C)C)c2ncnc(NC3CCCCC3)c12	-2.68	i	i	-3.6	i	i
Cc1cc(NC(=O)CSc2nc(-c3ccccc3Cl)nc3c2c(=O)n(C)c(=O)n3C)no1	-0.01	i	i	5.4*	i	i
COC(=O)c1ccccc1C(=O)N1CCC(CCC(=O)NC2CC2)CC1	-0.99	i	i	-4.4	i	i
CCN(CC)CCCN1C(=O)c2oc3ccccc3c(=O)c2C1c1cccs1 (stereo unspecified)	-0.1	i	15*	25.8*	.	i
COc1cc(NC(=O)c2ccc(S(=O)(=O)N(C)c3ccccc3)cc2)cc(OC)c1	.	.	.	.	-9.08*	.
S=C(N/N=C/c1ccc(Cl)cc1)N1CCOCC1	0	i	i	8.6*	i	i
CCOc1ccc(NC(=O)CSc2nnc(C3CC3)n2C)cc1	-1.08	i	i	-4.9	i	i
O=C(C[n+]1ccccc1)N/N=C/c1ccc(Cl)c(Cl)c1	0	i	i	5.2*	i	i
CCCCNC(=O)c1ccc(NC(=O)C2CCCO2)cc1 (stereo unspecified)	-0.27	i	i	40.2*	i	i
CCOc1ccc(S(=O)(=O)Oc2ccc3ccccc3c2)cc1	-0.58	6*	i	-7.5	i	i
CC(=O)c1ccc(NC(=O)CN2C(=O)NC(C)(c3ccc4c(c3)OCCO4)C2=O)cc1 (stereo unspecified)	.	.	.	.	i	.
CCCc1cc(=O)n2[nH]c(-c3ccc(OC)cc3)nc2n1	-1.3	i	i	-5.8	i	-7.78*
CC(C)(C)c1nnc(NC(=O)c2cc(-c3ccccc3)nc3ccccc23)s1	0.44	6*	i	-16.5	i	i
CCN1CCN(c2ccc(S(=O)(=O)N3CCCCC3)cc2NC(=O)c2cc3ccccc3o2)CC1	0.83	i	i	-16.2	i	i
CC(C)(C)c1cnnn1-c1ccc(NC(=O)c2ccc(Br)o2)cc1	-0.69	i	i	-9.1	i	-7.07*
CCOC(=O)C1=C(C)N=C2SCCC(=O)N2C1c1cc(Br)ccc1OC (stereo unspecified)	-1.58	i	i	-4.7	i	i
CC[n+]1c(/C=C/c2ccc(OC(C)=O)c(OC)c2)ccc2ccccc21	-0.05	i	i	-10.8	i	i
CCN(Cc1nc(-c2ccc(OC)c(OC)c2)no1)C(=O)c1ccc2c(c1)OCO2	-0.49	i	i	-6.7	i	i
CCOC(=O)C(NC(=O)c1ccccc1)=C(C)C	-1.45	i	i	5.4*	i	i
CCCNC(=O)Cn1cnc2sc(C(=O)NCCN(CC)CC)c(C)c2c1=O	-1.52	i	i	-7.9	i	i
COCCCNC(=O)/C=C1\Sc2ccccc2N(Cc2ccccc2F)C1=O	0.12	i	i	-13.6	i	i
COc1ccc(CN2CCN(Cc3ccc(Br)cc3)CC2)c(OC)c1OC	-4.77*	i	i	0.1	i	i
Cc1cc(C(=O)OCC(=O)Nc2c(F)cccc2F)c(C)n1-c1ccccc1	-2.31	i	i	-4.7	i	i

Assay outcomes as filed in PubChem.
